Measurements as given in ChEMBL document CHEMBL1158993, “Inhibition of tumor-promoter-enhanced 3H-choline incorporation into cellular phospholipids by phloroglucinol derivatives from Mallotus japonicus” (1991).
Converted amounts (≈) assume the structure as drawn. The source made the active and inactive calls. The calls are words filed in the database; no cut-off is given here.

How the values were obtained:
[1] = Antitumor promotor activity against mouse C3H10T1/2 cells assessed as inhibition of TPA-enhanced [3H]choline chloride incorporation in to phospholipids at 10 ug/ml after 1 hr; format: functional; details: C3H 10T1/2
[2] = Antitumor promotor activity against mouse C3H10T1/2 cells assessed as inhibition of TPA-enhanced [3H]choline chloride incorporation in to phospholipids at 2 ug/ml after 1 hr; format: functional; details: C3H 10T1/2
[3] = Antitumor promotor activity against mouse C3H10T1/2 cells assessed as inhibition of TPA-enhanced [3H]choline chloride incorporation in to phospholipids at 50 ug/ml after 1 hr; format: functional; details: C3H 10T1/2
KB = assay: Cytotoxicity against human KB cells; format: functional
HEp-2 = assay: Cytotoxicity against human Hep2 cells; format: functional, cell-based
P388 = assay: Cytotoxicity against mouse P388 cells; format: functional, cell-based
B16 = assay: Cytotoxicity against mouse B16 cells; format: functional, cell-based
C3H 10T1/2 = assay: Antitumor promotor activity against mouse C3H10T1/2 cells assessed as inhibition of TPA-enhanced [3H]choline chloride incorporation in to phospholipids at 1.5 ug/ml after 1 hr; format: functional, cell-based
In short: (§1)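 Mouse C3H10T1/2 fibroblasts were exposed to test agent for 1 h. Then [methyl-3H]choline chloride (9.25 kBq/culture) was added together with TPA (50 nM), and incubation continued for 4 h. Radioactivity in the phospholipid fraction was measured, and inhibition of the TPA-enhanced incorporation was expressed as %. Test concentrations were 50, 10, 2 or 1.5 µg/ml. Values are means of duplicate experiments.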

[4] = Antitumor promotor activity against mouse C3H10T1/2 cells assessed as inhibition of TPA-enhanced [3H]choline chloride incorporation in to phospholipids after 1 hr; format: functional; details: C3H 10T1/2, read-out: ID50 (the source's name); in short: as §1
L5178Y = assay: Cytotoxicity against mouse L5178Y cells; format: functional, cell-based
PC-13 = assay: Cytotoxicity against human PC13 cells; format: functional, cell-based

IC50 [4]	Structure (SMILES)	inhibition at 10 µg/mL [1]	inhibition at 2 µg/mL [2]	inhibition at 50 µg/mL [3]	Activity (KB)	EC50 (KB; read-out: ED50 (the source's name))	Activity (HEp-2)	Activity (P388)	Activity (B16)	Activity (C3H 10T1/2)	Activity (L5178Y)	Activity (PC-13)
	COc1c(C)c(O)c(C(C)=O)c(O)c1Cc1c(O)c(C(C)=O)c(O)c2c1OC(C)(C)C(O)C2 (stereo unspecified) [ISOMALLOTOCHROMANOL]	95.5%	0%	100%								
	COc1c(C)c(O)c(C(C)=O)c(O)c1Cc1c(O)c(C(C)=O)c(O)c2c1OC(C)(C)C=C2 [ISOMALLOTOCHROMENE]	100%	97.9%	100%	Active							
	COc1c(C)c(O)c(C(C)=O)c(O)c1Cc1c(O)c2c(c(C(C)=O)c1O)OC(C)(C)C(O)C2 (stereo unspecified) [MALLOTOCHROMANOL]	29.2%	2.9%	100%								
	COc1c(C)c(O)c(C(C)=O)c(O)c1Cc1c(O)c2c(c(C(C)=O)c1O)OC(C)(C)CC2 [MALLOTOCHROMAN]	68.7%	9.3%	74.3%								
	COc1c(C)c(O)c(C(C)=O)c(O)c1Cc1c(O)c2c(c(C(C)=O)c1O)OC(C)(C)C=C2 [MALLOTOCHROMENE]	66.7%		100%	Active							
1 µg/mL	COc1c(C)c(O)c(C(C)=O)c(O)c1Cc1c(O)c(CC=C(C)C)c(O)c(C(C)=O)c1O [MALLOTOJAPONIN]	100%	85.8%	100%		0.58 µg/mL (≈ 1.3 µM)	Active	Active	Active	Active	Active	Active
	C=C(C)C(O)Cc1c(O)c(Cc2c(O)c(C(C)=O)c(O)c(C)c2OC)c(O)c(C(=O)CCC)c1O (stereo unspecified) [MALLOTOLERIN]	100%	78.8%	100%	Active							
